Key:
[1] = tested on: Rattus norvegicus; assay: Effect after 25 mg/kg, po, on heart rate in conscious spontaneously hypertensive rats; type: functional
In short: (§1)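 Studied conscious 24 h after surgery. Dosed by oral gavage after ≥40 min stabilisation, n=6/group. Vehicle 0.5% carboxymethylcellulose, 5 mL/kg. MAP and HR recorded over 24 h. Output is the maximal change from baseline (mmHg, bpm, %). Repeated-measures ANOVA with Dunnett's tests.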

[2] = biological target: T1, Alpha-1A adrenergic receptor (Bos taurus, UniProt P18130); assay: In Vitro Alpha-1 adrenergic receptor binding affinity on calf frontal cortex membrane preparation; type: tissue-based
T1 sequence (P18130 whole entry): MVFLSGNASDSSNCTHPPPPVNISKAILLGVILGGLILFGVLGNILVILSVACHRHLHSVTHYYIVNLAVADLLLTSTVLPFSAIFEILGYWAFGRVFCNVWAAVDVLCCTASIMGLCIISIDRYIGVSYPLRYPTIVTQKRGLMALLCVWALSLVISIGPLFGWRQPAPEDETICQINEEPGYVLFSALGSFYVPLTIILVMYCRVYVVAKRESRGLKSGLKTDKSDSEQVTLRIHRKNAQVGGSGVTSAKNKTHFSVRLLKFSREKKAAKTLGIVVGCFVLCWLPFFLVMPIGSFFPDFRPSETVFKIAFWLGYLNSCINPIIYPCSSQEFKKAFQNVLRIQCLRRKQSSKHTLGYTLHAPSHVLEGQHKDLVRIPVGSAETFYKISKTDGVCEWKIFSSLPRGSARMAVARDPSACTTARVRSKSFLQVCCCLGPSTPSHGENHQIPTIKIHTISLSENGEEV
In short: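 Calf frontal cortex membranes (0.5 mg protein/mL) incubated 40 min at 25 °C with 0.5 nM [3H]prazosin in 50 mM phosphate buffer with 10 mM MgCl2. Competitors at 10^-9 to 10^-4 M. Nonspecific binding set with 10 µM phentolamine. Stopped by rapid vacuum filtration through glass fibre filters, then washed three times with ice-cold buffer. Ki reported.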

[3] = tested on: Rattus norvegicus; assay: Effect after 25 mg/kg, po, on mean arterial blood pressure in conscious spontaneously hypertensive rats; type: functional; in short: as §1
[4] = tested on: Rattus norvegicus; assay: Effect (25 mg/kg ip) on heart rate in anesthetized spontaneously hypertensive rats; type: functional
In short: (§2)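 Adult male SHR anaesthetised with sodium pentobarbital 50 mg/kg ip, left carotid catheter filled with heparinised saline. BP and HR (HR from pulse pressure) stabilised ≥40 min before a single ip dose, n=6/group. Vehicle 0.5% carboxymethylcellulose in water, 2.5 mL/kg. Recorded over 90 min. Output is the maximal change in MAP (mmHg) and HR (bpm) from pre-dose baseline, also as %. Repeated-measures ANOVA with Dunnett's tests.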

[5] = tested on: Rattus norvegicus; assay: Effect at (25 mg/kg, ip) on heart rate in anesthetized spontaneously hypertensive rats; type: functional; in short: as §2
[6] = In vitro alpha-2 adrenergic receptor binding affinity was determined on calf frontal cortex membrane preparation; type: tissue-based, Bos taurus
[7] = tested on: Rattus norvegicus; assay: Effect (25 mg/kg ip) on mean arterial blood pressure in anesthetized spontaneously hypertensive rats; type: functional; in short: as §2

CN1CC(C2=NCCN2)Oc2ccccc21 (stereo not given)
Max delta HR [1]: -97 beats min-1
Variation [1]: -26%
Ki [2]: 1100 nM
Max delta MAP [3]: -65 mmHg
Variation [3]: -36%
Variation [4]: -44%
Max delta HR [5]: -148 beats min-1
Ki [6]: 74 nM
Max delta MAP [7]: -36 mmHg
Variation [7]: -21%
